Active and inactive are the calls of the source. The rule behind the calls is not given here.
Tests used:
[1] = test system: Human immunodeficiency virus 1; assay: Reactivation of HIV-1 latent proviruses in Th17 resting memory T cells after PRC2 KD infected with vesicular stomatitis virus G-pseudotyped HIV-1 at 10 nM by FACS analysis; type: functional
Procedure, shortened: (§1)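 Naive CD4+ T cells from healthy-donor PBMCs were activated with CD3/CD28 beads, polarized to Th17, and infected with VSV-G-pseudotyped Nef+ HIV-1 expressing CD8a-d2EGFP. Infected cells were CD8a-selected and made quiescent for 2 weeks in IL-2 (15 IU/ml) plus IL-23 ([…]). Cells were then exposed to compound for 96 h. Nef and pSer175-CDK9 were read by FACS, and viability by propidium iodide.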

[2] = test system: Human immunodeficiency virus 1; assay: Reactivation of latent proviruses in human Th17 cells infected with HIV-1 assessed as Nef and pSer175-CDK9 levels at 100 nM after 72 hrs by FACS analysis; type: functional
Procedure, shortened: (§2)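 Th17 cells exposed to inhibitor (100 nM) for 72 h, then infected with HIV-1. Infected cells kept under low-cytokine conditions to enter quiescence, with drug replenished every 72 h. On day 26, cells washed free of drug and induced with CD3/CD28 beads, IL-15 (50 ng/ml) or ConA (5 µg/ml). Nef and pSer175-CDK9 read by FACS; DMSO-pretreated control.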

[3] = test system: Human immunodeficiency virus 1; assay: Reactivation of quiescent HIV-1 infected in human Th17 cells stimulated by IL-15 treated at 100 nM for 72 hrs followed by viral infection replenishment of drug medium every 72 hrs for 26 days by FACS analysis relative to control; type: functional; procedure, shortened: as §2
[4] = test system: Human immunodeficiency virus 1; assay: Reactivation of HIV-1 latent proviruses in Th17 resting memory T cells by measuring pSer175 CDK9 level treated at 10 nM for 96 hrs by FACS analysis (reference value: 0.76%); type: functional
[5] = test system: Human immunodeficiency virus 1; assay: Reactivation of HIV-1 latent proviruses in Th17 resting memory T cells by measuring pSer175 CDK9 level treated at 100 nM for 96 hrs by FACS analysis (reference value: 0.76%); type: functional; procedure, shortened: as §1
[6] = test system: Human immunodeficiency virus 1; assay: Reactivation of HIV-1 latent proviruses in Th17 resting memory T cells by measuring pSer175 CDK9 level treated at 1 uM for 96 hrs by FACS analysis (reference value: 0.76%); type: functional; procedure, shortened: as §1
[7] = test system: Human immunodeficiency virus 1; assay: Reactivation of HIV-1 latent proviruses in Th17 resting memory T cells by measuring pSer175 CDK9 level treated at 10 nM for 96 hrs by FACS analysis (reference value: 1.59%); type: functional
[8] = test system: Human immunodeficiency virus 1; assay: Reactivation of HIV-1 latent proviruses in Th17 resting memory T cells by measuring pSer175 CDK9 level treated at 100 nM for 96 hrs by FACS analysis (reference value: 1.59%); type: functional; procedure, shortened: as §1
[9] = test system: Human immunodeficiency virus 1; assay: Reactivation of HIV-1 latent proviruses in Th17 resting memory T cells by measuring pSer175 CDK9 level treated at 1 uM for 96 hrs by FACS analysis (reference value: 1.59%); type: functional; procedure, shortened: as §1
[10] = test system: Human immunodeficiency virus 1; assay: Reactivation of HIV-1 latent proviruses in Th17 resting memory T cells after PRC2 KD infected with vesicular stomatitis virus G-pseudotyped HIV-1 at 100 nM by FACS analysis relative to control; type: functional
Procedure, shortened: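 Th17 cells were pretreated with 100 nM compound for 72 h, then infected with VSV-G-pseudotyped HIV-1 and cultured under low-cytokine conditions to force quiescence, with drug replenished every 72 h. On day 26 the drug was washed out and cells were induced with CD3/CD28 beads, IL-15 (50 ng/ml) or ConA (5 µg/ml). Nef and pSer175-CDK9 were read by FACS against DMSO-pretreated cells.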

[11] = test system: Human immunodeficiency virus 1; assay: Reactivation of HIV-1 latent proviruses in Th17 resting memory T cells by measuring pSer175 CDK9 level treated at 10 nM for 96 hrs by FACS analysis (reference value: 1.07%); type: functional
[12] = test system: Human immunodeficiency virus 1; assay: Reactivation of HIV-1 latent proviruses in Th17 resting memory T cells by measuring pSer175 CDK9 level treated at 100 nM for 96 hrs by FACS analysis (reference value: 1.07%); type: functional
[13] = test system: Human immunodeficiency virus 1; assay: Reactivation of HIV-1 latent proviruses in Th17 resting memory T cells by measuring pSer175 CDK9 level treated at 1 uM for 96 hrs by FACS analysis (reference value: 1.07%); type: functional; procedure, shortened: as §1
[14] = test system: Human immunodeficiency virus 1; assay: Reactivation of HIV-1 infected in human Jurkat cells at 1 uM measured after 7 days by FACS analysis relative to control; type: functional; conditions: time 7 day
Procedure, shortened: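 E4 Jurkat cells carrying latent d2EGFP HIV-1, infected with shRNA or CRISPR-Cas9 lentivirus. Seven days post-infection, stimulated overnight with SAHA (1 µM), anti-CD3 (0.125 µg/ml) plus anti-CD28 (1 µg/ml), or TNF-α (1 ng/ml). d2EGFP-positive cells quantified by FACS. Three separate experiments, SEM.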

[15] = test system: Human immunodeficiency virus 1; assay: Antiviral activity against HIV-1 in human Jurkat T cells assessed as reduction GFP positive cells at 1 uM for 18 hrs; type: functional, organism-based
Procedure, shortened: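 Jurkat E6 cells pretreated overnight with inhibitor (5 µM; DZNep 5 or 10 µM; phenelzine 250 µM), washed twice with PBS, then spinoculated with VSV-G-pseudotyped HIV-1 (d2EGFP-Nef). Three days later, silent proviruses induced with 1 µM SAHA for 18 h. d2EGFP measured by FACS. Relative silencing is the % silent virus (SAHA-stimulated minus untreated GFP+), divided by scrambled/untreated control. Two independent experiments, SEM.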

Compound	Activity [1]	Activity [2]	Activity [3]	Activity [4]	Activity [5]	Activity [6]	Activity [7]	Activity [8]	Activity [9]	Activity [10]	Activity [11]	Activity [12]	Activity [13]	Activity [14]	Activity [15]
CCN(c1cc(-c2ccc(CN3CCOCC3)cc2)cc(C(=O)NCc2c(C)cc(C)[nH]c2=O)c1C)C1CCOCC1 [TAZEMETOSTAT]	20%	~10%	40%	16.28%	29.17%	27.81%									
COc1cc2c(NC3CCN(C(C)C)CC3)nc(C3CCCCC3)nc2cc1OCCCN1CCCC1	35%	~4%	22%				22.84%	32.18%	34.92%						
CCCc1cc(C)[nH]c(=O)c1CNC(=O)c1cc(-c2ccnc(N3CCN(C)CC3)c2)cc2c1cnn2C(C)C	20%	~8%	27%							24.15%	22.31%	24.13%	29.11%		
O=C(CCCCCCC(=O)Nc1ccccc1)NO [VORINOSTAT]														~30%	Active
